Reference: ChEMBL document CHEMBL3046492, “Synthesis, insecticidal, and acaricidal activities of novel 2-aryl-pyrrole derivatives containing ester groups” (2008)

Columns and labels:
Format in all cases: functional
Culex pipiens pallens [1] = assay: Insecticidal activity against fourth-instar larval stage of Culex pipiens pallens (mosquito) assessed as mortality at 0.10 mg/kg at 25 +/-1 degC after 2 days; details: 48 h
Procedure, shortened: (§1)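 Test solutions were prepared by adding 1 mL of each concentrated dilution to 99 mL water. Bioassays were run at 25 ± 1 °C on laboratory-reared insects.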

Mythimna separata [2] = assay: Insecticidal activity against fourth-instar larval stage of Mythimna separata (Oriental armyworm) in compound pretreated corn leaves assessed as mortality at 5 mg/kg at 25 +/-1 degC measured after 2 days
Mythimna separata [3] = assay: Insecticidal activity against fourth-instar larval stage of Mythimna separata (Oriental armyworm) in compound pretreated corn leaves assessed as mortality at 10 mg/kg at 25 +/-1 degC measured after 2 days
Culex pipiens pallens [4] = assay: Insecticidal activity against fourth-instar larval stage of Culex pipiens pallens (mosquito) assessed as mortality at 0.25 mg/kg at 25 +/-1 degC after 2 days; details: 48 h; procedure, shortened: as §1
Tetranychus cinnabarinus [5] = assay: Acaricidal activity against adult Tetranychus cinnabarinus (carmine spider mite) in sieva bean plants assessed as mortality at 200 mg/kg treated for 3 secs measured after 2 days; details: 48 h
Mythimna separata [6] = assay: Insecticidal activity against fourth-instar larval stage of Mythimna separata (Oriental armyworm) in compound pretreated corn leaves assessed as mortality at 20 mg/kg at 25 +/-1 degC measured after 2 days
Culex pipiens pallens [7] = assay: Insecticidal activity against fourth-instar larval stage of Culex pipiens pallens (mosquito) assessed as mortality at 0.50 mg/kg at 25 +/-1 degC after 2 days; details: 48 h; procedure, shortened: as §1
Tetranychus cinnabarinus [8] = assay: Acaricidal activity against adult Tetranychus cinnabarinus (carmine spider mite) in sieva bean plants assessed as mortality at 100 mg/kg treated for 3 secs measured after 2 days; details: 48 h
Tetranychus cinnabarinus [9] = assay: Acaricidal activity against adult Tetranychus cinnabarinus (carmine spider mite) in sieva bean plants assessed as mortality at 50 mg/kg treated for 3 secs measured after 2 days; details: 48 h

| Structure (SMILES) | mortality at 0.1 mg/kg (Culex pipiens pallens [1]) | mortality at 5 mg/kg (Mythimna separata [2]) | mortality at 10 mg/kg (Mythimna separata [3]) | mortality at 0.25 mg/kg (Culex pipiens pallens [4]) | mortality at 200 mg/kg (Tetranychus cinnabarinus [5]) | mortality at 20 mg/kg (Mythimna separata [6]) | mortality at 0.5 mg/kg (Culex pipiens pallens [7]) | mortality at 100 mg/kg (Tetranychus cinnabarinus [8]) | mortality at 50 mg/kg (Tetranychus cinnabarinus [9]) |
| --- | --- | --- | --- | --- | --- | --- | --- | --- | --- |
| N#Cc1c(Br)c(C(F)(F)F)n(COC(=O)c2cc([N+](=O)[O-])cc([N+](=O)[O-])c2)c1-c1ccc(Cl)cc1 | 100% | 0% | 0% | 100% | 0% | 100% | 100% |  |  |
| N#Cc1c(Br)c(C(F)(F)F)n(COC(=O)c2ccccc2[N+](=O)[O-])c1-c1ccc(Cl)cc1 | 10% | 20% | 100% | 20% | 0% | 100% | 100% |  |  |
| CC(Oc1ccc(C(C)(C)C)cc1)C(=O)OCn1c(-c2ccc(Cl)cc2)c(C#N)c(Br)c1C(F)(F)F (stereo not given) | 100% | 0% | 30% | 100% | 100% | 80% | 100% | 96% | 94% |
| N#Cc1c(Br)c(C(F)(F)F)n(COC(=O)C(=O)c2ccccc2)c1-c1ccc(Cl)cc1 |  | 0% | 60% |  | 100% | 100% |  | 88% | 79% |
| CCCC(=O)OCn1c(-c2ccc(Cl)cc2)c(C#N)c(Br)c1C(F)(F)F | 100% | 0% | 100% | 100% | 100% | 100% | 100% | 100% | 100% |
| N#Cc1c(Br)c(C(F)(F)F)n(COC(=O)c2cccc([N+](=O)[O-])c2)c1-c1ccc(Cl)cc1 | 30% | 0% | 0% | 40% | 98% | 100% | 80% | 94% | 90% |
| N#Cc1c(Br)c(C(F)(F)F)n(COC(=O)c2ccccc2)c1-c1ccc(Cl)cc1 | 10% | 0% | 60% | 20% | 100% | 100% | 100% | 100% | 100% |
| CCOC(=O)OCn1c(-c2ccc(Cl)cc2)c(C#N)c(Br)c1C(F)(F)F | 100% | 0% | 90% | 100% | 100% | 100% | 100% | 89% | 84% |
| CCCCC(=O)OCn1c(-c2ccc(Cl)cc2)c(C#N)c(Br)c1C(F)(F)F | 100% | 0% | 100% | 100% | 100% | 100% | 100% | 100% | 100% |
| N#Cc1c(Br)c(C(F)(F)F)n(COC(=O)c2ccccc2N)c1-c1ccc(Cl)cc1 | 100% | 0% | 0% | 100% | 0% | 10% | 100% |  |  |
| CC(Oc1ccc(Cl)cc1)C(=O)OCn1c(-c2ccc(Cl)cc2)c(C#N)c(Br)c1C(F)(F)F (stereo not given) | 100% | 0% | 80% | 100% | 98% | 100% | 100% | 95% | 94% |
| N#Cc1c(Br)c(C(F)(F)F)n(COC(=O)c2ccc([N+](=O)[O-])cc2)c1-c1ccc(Cl)cc1 | 20% | 0% | 50% | 60% | 95% | 100% | 100% | 93% | 92% |
| CC(C)C(=O)OCn1c(-c2ccc(Cl)cc2)c(C#N)c(Br)c1C(F)(F)F |  | 0% | 100% |  | 100% | 100% |  | 100% | 100% |
| N#Cc1c(Br)c(C(F)(F)F)n(COC(=O)c2ccc(Cl)cc2)c1-c1ccc(Cl)cc1 | 10% | 10% | 100% | 20% | 100% | 100% | 100% | 100% | 100% |
| N#Cc1c(Br)c(C(F)(F)F)n(COC(=O)c2ccccc2Cl)c1-c1ccc(Cl)cc1 | 100% | 0% | 35% | 100% | 99% | 100% | 100% | 95% | 93% |
| COc1cccc(C(=O)OCn2c(-c3ccc(Cl)cc3)c(C#N)c(Br)c2C(F)(F)F)c1 | 50% | 0% | 90% | 65% | 100% | 100% | 100% | 65% | 50% |
| Cc1cccc(OC(C)C(=O)OCn2c(-c3ccc(Cl)cc3)c(C#N)c(Br)c2C(F)(F)F)c1 (stereo not given) | 100% | 0% | 40% | 100% | 100% | 100% | 100% | 98% | 96% |
| CCC(=O)OCn1c(-c2ccc(Cl)cc2)c(C#N)c(Br)c1C(F)(F)F | 100% | 0% | 90% | 100% | 100% | 100% | 100% | 92% | 88% |
| CC(Oc1cccc(Cl)c1)C(=O)OCn1c(-c2ccc(Cl)cc2)c(C#N)c(Br)c1C(F)(F)F (stereo not given) | 100% | 0% | 45% | 100% | 98% | 100% | 100% | 93% | 93% |
| Cc1ccc(C(=O)OCn2c(-c3ccc(Cl)cc3)c(C#N)c(Br)c2C(F)(F)F)cc1 | 100% | 0% | 100% | 100% | 100% | 100% | 100% | 100% | 100% |
| CC(Oc1cccc([N+](=O)[O-])c1)C(=O)OCn1c(-c2ccc(Cl)cc2)c(C#N)c(Br)c1C(F)(F)F (stereo not given) | 90% | 0% | 85% | 100% | 0% | 100% | 100% |  |  |
| COc1ccc(C(=O)OCn2c(-c3ccc(Cl)cc3)c(C#N)c(Br)c2C(F)(F)F)cc1 | 20% | 0% | 90% | 30% | 0% | 100% | 70% |  |  |
| N#Cc1c(Br)c(C(F)(F)F)n(COC(=O)c2ccc(N)cc2)c1-c1ccc(Cl)cc1 | 10% | 0% | 0% | 10% | 0% | 40% | 100% |  |  |
| N#Cc1c(Br)c(C(F)(F)F)n(COC=O)c1-c1ccc(Cl)cc1 | 50% | 0% | 100% | 100% | 100% | 100% | 100% | 89% | 82% |
| CC(=O)OCn1c(-c2ccc(Cl)cc2)c(C#N)c(Br)c1C(F)(F)F | 100% | 0% | 90% | 100% | 0% | 100% | 100% |  |  |
